Results taken from ChEMBL document CHEMBL2146414, “Lignan derivatives from Krameria lappacea roots inhibit acute inflammation in vivo and pro-inflammatory mediators in vitro” (J Nat Prod, 2011).
Calls of active or inactive are those of the source.

Columns and labels:
Format in all cases: functional, organism-based
Mus musculus [1] = test: Antiinflammatory effect in CD1 mouse ear dermatitis model assessed as reduction in cellular changes at 0.4 umol administered topically per cm'2 of ear measured after 6 hrs post dermatitis induction relative to control
How it was run: (§1)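 Male CD-1 mice (28–32 g) anesthetized with ketamine 145 mg/kg ip; right ear (about 1 cm2) given 80 μg croton oil in 15 μL acetone with test substance co-applied in acetone; controls irritant only; left ear untreated. Ears fixed in 10% formalin, paraffin-embedded, 10 μm sections stained hematoxylin-eosin or Giemsa, examined by light microscopy at set times after induction.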

Mus musculus [2] = test: Antiinflammatory effect in CD1 mouse ear dermatitis model assessed as preservance of mast cell degranulation at 0.4 umol administered topically per cm'2 of ear measured after 6 hrs post dermatitis induction relative to control; how it was run: as §1
Mus musculus [3] = test: Antiinflammatory effect in CD1 mouse ear dermatitis model assessed as reduction in mast cell degranulation at 0.4 umol administered topically per cm'2 of ear measured after 6 hrs post dermatitis induction relative to control; how it was run: as §1
Mus musculus [4] = test: Antiinflammatory effect in CD1 mouse ear dermatitis model assessed as reduction in leukocyte infiltration-based myeloperoxidase at 0.4 umol administered topically per cm'2 of ear measured after 6 hrs post dermatitis induction relative to control
How it was run: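 CD-1 mice, croton oil 80 μg in acetone on right ear with topical test substance; ear punch (6 mm) homogenized in 0.1 M sodium acetate pH 4.2 with 0.1% HTAB, centrifuged 15000g 5 min; supernatant myeloperoxidase measured with TMB (2.83 mM) and 0.7 mM H2O2, 5 min at 25 °C, stopped with acetic acid, A620; duplicates; units = nM TMB oxidized/min.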

Measured: inhibition

COc1ccc(-c2cc3cc(CCCO)ccc3o2)c(O)c1
active: all assays above

C/C=C/c1ccc2c(c1)[C@@H](C)[C@H](c1ccc(O)cc1)O2
active: all assays above
